Measurements as given in ChEMBL document CHEMBL1125708, “Synthesis and antiviral activity of 5-heteroaryl-substituted 2'-deoxyuridines” (1991).
≈ marks a conversion by molar mass, not a printed value.

Key:
Settings in all cases: Homo sapiens
E6SM [1] = assay: Minimum inhibitory concentration required to reduce virus induced cytopathicity in embryonic skin muscle (E6SM) cell culture of virus HSV-1 (KOS) was measured; assay type: functional
E6SM [2] = assay: minimum inhibitory concentration required to cause a microscopically detectable change in normal cell morphology; assay type: functional
How it was run: (§1)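 Cytotoxicity was judged by microscopic inspection of uninfected cell monolayers in microtiter plates. The value is the minimum concentration causing a microscopically detectable change in normal cell morphology.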

E6SM [3] = assay: Minimum inhibitory concentration required to reduce virus induced cytopathicity in embryonic skin muscle (E6SM) cell culture of virus HSV-1 (Mc Intyre) was measured; assay type: functional
E6SM [4] = assay: Minimum inhibitory concentration required to reduce virus induced cytopathicity in embryonic skin muscle (E6SM) cell culture of virus HSV-1( F) was measured; assay type: functional
HEL [5] = assay: In vitro antiviral activity and cytotoxicity, and minimum inhibitory concentration required to reduce cell growth by 50% in HEL cell culture; assay type: functional
How it was run: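 Cytotoxicity was measured as inhibition of growth of human embryonic lung (HEL) cells seeded in 96-well microtiter plates. The value is the concentration reducing cell growth by 50%.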

E6SM [6] = assay: Minimum inhibitory concentration required to reduce virus induced cytopathicity in embryonic skin muscle (E6SM) cell culture of virus TK- HSV-1 (VMW1837) was measured; assay type: functional
HEL [7] = assay: Minimum inhibitory concentration required to reduce virus induced plaque formation in HEL cell culture of virus VZS (OKA) was measured; assay type: functional
How it was run: (§2)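 Plaque-reduction assay in human embryonic lung (HEL) cells in 96-well microtiter plates. VZV strains were Oka and YS, plus TK-deficient 07-1 and YS-R. CMV strains were AD169 and Davis. The value is the concentration reducing virus plaque formation by 50%.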

E6SM [8] = assay: Minimum inhibitory concentration required to reduce virus induced cytopathicity in embryonic skin muscle (E6SM) cell culture of virus HSV-2 (Lyons) was measured.; assay type: functional
HEL [9] = assay: Minimum inhibitory concentration required to reduce virus induced plaque formation in HEL cell culture of virus CMV (Davis) was measured; assay type: functional; how it was run: as §2
HEL [10] = assay: Minimum inhibitory concentration required to reduce virus induced plaque formation in HEL cell culture of virus TK- VZV (07-1) was measured; assay type: functional; how it was run: as §2
E6SM [11] = assay: Minimum inhibitory concentration required to reduce virus induced cytopathicity in embryonic skin muscle (E6SM) cell culture of virus VV was measured; assay type: functional
HEL [12] = assay: Minimum inhibitory concentration required to reduce virus induced plaque formation in HEL cell culture of virus CMV (AD169) was measured; assay type: functional; how it was run: as §2
E6SM [13] = assay: Minimum inhibitory concentration required to reduce virus induced cytopathicity in embryonic skin muscle (E6SM) cell culture of virus HSV-2 (G) was measured; assay type: functional
HEL [14] = assay: minimum inhibitory concentration required to reduce virus induced plaque formation in HEL cell culture of virus VZS (YS) was measured.; assay type: functional; how it was run: as §2
E6SM [15] = assay: (§3) Minimum inhibitory concentration required to reduce virus induced cytopathicity in embryonic skin muscle (E6SM) cell culture of virus VSV was measured; assay type: functional
E6SM [16] = assay: Minimum inhibitory concentration required to reduce virus induced cytopathicity in embryonic skin muscle (E6SM) cell culture of virus HSV-2 (196) was measured.; assay type: functional
E6SM [17] = assay: Minimum inhibitory concentration required to reduce virus induced cytopathicity in embryonic skin muscle (E6SM) cell culture of virus TK- HSV-1 (B2006) was measured; assay type: functional
HEL [18] = assay: Minimum concentration required to reduce virus induced plaque formation in HEL cell culture of virus TK- VZV (YS-R) was measured; assay type: functional; how it was run: as §2
E6SM [19] = assay: Minimum inhibitory concentration required to cause a microscopically detectable change in normal cell morphology; assay type: functional; how it was run: as §1
E6SM [20] = assay: Minimum inhibitory concentration required to reduce virus induced cytopathicity in embryonic skin muscle (E6SM) cell culture of virus HSV-2 (196) was measured; assay type: functional
HEL [21] = assay: Minimum inhibitory concentration required to reduce virus induced plaque formation in HEL cell culture of virus VZS (YS) was measured; assay type: functional; how it was run: as §2
E6SM [22] = assay: minimum inhibitory concentration required to reduce virus induced cytopathicity in embryonic skin muscle (E6SM) cell culture of virus HSV-2 (Lyons) was measured.; assay type: functional
HEL [23] = assay: Minimum inhibitory concentration required to reduce virus induced plaque formation in HEL cell culture of virus TK- VZV (YS-R) was measured; assay type: functional; how it was run: as §2
HEL [24] = assay: as §3; assay type: functional
E6SM [25] = assay: Minimum inhibitory concentration required to reduce virus induced cytopathicity in embryonic skin muscle (E6SM) cell culture of virus VV was measured

Row | SMILES | MIC (E6SM [1]) [mg/L] | MIC (E6SM [3]) [mg/L] | MIC (E6SM [4]) [mg/L] | MIC (HEL [5]) [mg/L] | MIC (E6SM [6]) [mg/L] | MIC (HEL [7]) [mg/L] | MIC (E6SM [8]) [mg/L] | MIC (HEL [9]) [mg/L] | MIC (HEL [10]) [mg/L] | MIC (E6SM [11]) [mg/L] | MIC (HEL [12]) [mg/L] | MIC (E6SM [13]) [mg/L] | MIC (HEL [14]) [mg/L] | MIC (E6SM [15]) [mg/L] | MIC (E6SM [16]) [mg/L] | MIC (E6SM [17]) [mg/L] | MIC (HEL [18]) [mg/L] | MIC (E6SM [19]) [mg/L] | MIC (HEL [21]) [mg/L] | other results
1 | O=c1[nH]c(=O)n([C@H]2C[C@H](O)[C@@H](CO)O2)cc1-c1cc(-c2ccccc2)no1 | > 40 | > 40 | > 40 | > 200 | > 40 | 38 (≈ 102 µM) | > 40 | 25 (≈ 67.3 µM) | 61 (≈ 164 µM) | > 40 | 25 (≈ 67.3 µM) | > 40 | 73 (≈ 197 µM) | > 40 | > 40 | > 40 | > 100 | – | – | MIC (E6SM [2]): > 40 mg/L
2 | O=c1[nH]c(=O)n([C@H]2C[C@H](O)[C@@H](CO)O2)cc1-c1cc(-c2ccc(Cl)cc2)no1 | > 40 | > 40 | > 40 | > 200 | > 40 | 9 (≈ 22.2 µM) | > 40 | 7 (≈ 17.3 µM) | 22 (≈ 54.2 µM) | > 40 | 7 (≈ 17.3 µM) | > 40 | > 40 | > 40 | > 40 | > 40 | 77 (≈ 190 µM) | > 40 | – | –
3 | O=c1[nH]c(=O)n([C@H]2C[C@H](O)[C@@H](CO)O2)cc1-c1cc(Br)no1 | 7 (≈ 18.7 µM) | 2 (≈ 5.35 µM) | 2 (≈ 5.35 µM) | > 50 | > 400 | 0.09 (≈ 0.241 µM) | – | > 100 | > 100 | > 400 | > 100 | > 200 | – | > 400 | – | > 400 | > 100 | > 400 | 0.24 (≈ 0.641 µM) | MIC (E6SM [20]): > 400 mg/L; MIC (E6SM [22]): > 400 mg/L
4 | O=c1[nH]c(=O)n([C@H]2C[C@H](O)[C@@H](CO)O2)cc1/C=C/Br [BRIVUDINE] | 0.07 (≈ 0.21 µM) | 0.07 (≈ 0.21 µM) | 0.07 (≈ 0.21 µM) | 200 (≈ 600 µM) | > 400 | 0.003 (≈ 0.00901 µM) | > 400 | 250 (≈ 750 µM) | 8 (≈ 24 µM) | – | 250 (≈ 750 µM) | 10 (≈ 30 µM) | – | – | > 400 | 100 (≈ 300 µM) | – | > 400 | 0.003 (≈ 0.00901 µM) | MIC (HEL [23]): 0.4 mg/L (≈ 1.2 µM); MIC (HEL [24]): > 400 mg/L; MIC (E6SM [25]): 1 mg/L (≈ 3 µM)
